Calls of active or inactive are those of the source. The rule behind the calls is not given here.
Assays:
[1] = Selectivity index, ratio of IC50 for rat L6 cells to IC50 for chloroquine- and pyrimethamine-resistant Plasmodium falciparum K1; type: toxicity, cell-based; conditions: L6 cells versus Plasmodium falciparum K1, read-out: Ratio IC50
Summary of the method: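 The L-6 IC50 comes from the 72 h Alamar Blue assay on rat myoblasts (MEM, 15% horse serum, 90–0.123 µg/mL). The K1 IC50 comes from [3H]-hypoxanthine uptake by infected human red cells: 48 h exposure to 5–0.078 µg/mL, then 24 h with label. SI is L-6 IC50 over K1 IC50.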

[2] = Selectivity index, ratio of IC50 for rat L6 cells to IC50 for bloodstream form of Trypanosoma brucei rhodesiense STIB 900; type: toxicity, cell-based; conditions: read-out: Ratio IC50
Summary of the method: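 Medium was MEM with 2-mercaptoethanol and 15% heat-inactivated horse serum, dilutions 90 to 0.123 µg/mL. Wells held 10^4 STIB 900 bloodstream forms or rat L-6 myoblasts. Dye was added for a further 2–4 h, then fluorescence read (ex 536/em 588 nm) as % of control. SI is L-6 IC50 over parasite IC50.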

L6 = test: Cytotoxicity against rat L6 cells after 72 hrs by microplate fluorometry; type: cell-based; conditions: L6, 72 h
Summary of the method: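 Rat skeletal myoblasts (L-6) run in the same Alamar Blue microplate format: MEM with 2-mercaptoethanol and 15% heat-inactivated horse serum, dilutions 90 to 0.123 µg/mL, 72 h at 37 °C in 5% CO₂. Alamar Blue for a further 2–4 h, fluorescence at ex 536 / em 588 nm as percent of control. Mefloquine standard.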

Plasmodium falciparum = test: Antiprotozoal activity against chloroquine- and pyrimethamine-resistant Plasmodium falciparum K1 after 48 hrs by [3H]-hypoxanthine incorporation assay; type: functional, organism-based
Summary of the method: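 Infected human red cells in RPMI 1640 with 5% Albumax, exposed to serial dilutions from 5 to 0.078 µg/mL for 48 h at 37 °C under reduced oxygen. [3H]-hypoxanthine (0.5 µCi/well) added, then a further 24 h. Cells harvested onto filters and scintillation counted as % of untreated control. IC50 taken from sigmoidal curves; duplicate, repeated once.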

[3] = system: Trypanosoma brucei rhodesiense; test: Antiprotozoal activity against bloodstream form of Trypanosoma brucei rhodesiense STIB 900 after 72 hrs by microplate fluorometry; type: functional, organism-based; conditions: STIB 900, 72 h
Summary of the method: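 Bloodstream forms (10⁴/well) in MEM with 2-mercaptoethanol and 15% heat-inactivated horse serum, serial dilutions 90 to 0.123 µg/mL, 72 h at 37 °C under 5% CO₂. Alamar Blue added for a further 2–4 h. Fluorescence read at ex 536 / em 588 nm and expressed as percent of control. Melarsoprol standard.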

Plasmodium berghei [4] = test: Antiprotozoal activity against Plasmodium berghei ANKA infected in NMRI mouse assessed as reduction in parasitemia at 50 mg/kg, ip qd for administered starting 4 h post-infection for 4 consecutive days; parameters: scale not given: the % may be the effect or the level left; conditions: route intraperitoneal
Plasmodium berghei [5] = test: Antiprotozoal activity against bloodstream form of Plasmodium berghei ANKA infected in NMRI mouse assessed as mean survival time at 50 mg/kg, ip qd for administered starting 4 h post-infection for 4 consecutive days (reference value: 6 to 7 days); conditions: route intraperitoneal
[6] = system: Trypanosoma brucei rhodesiense; test: Antiprotozoal activity against bloodstream form of Trypanosoma brucei rhodesiense STIB 900 infected in NMRI mouse assessed as reduction in parasitemia at 50 mg/kg, ip qd for administered 3 days post-inoculation for 4 consecutive days; type: functional, organism-based; parameters: dose 50 mg/kg

| Compound | selectivity ratio [1] | selectivity ratio [2] | IC50 (L6) [nM] | IC50 (Plasmodium falciparum) [nM] | IC50 [3] [nM] | Activity (Plasmodium berghei [4]) [%] | Time (Plasmodium berghei [5]) [days] | Activity [6] |
| --- | --- | --- | --- | --- | --- | --- | --- | --- |
| CCN(CC)CCCN1CCC2(N3CCN(C)CC3)CC(c3ccccc3)C1C(c1ccccc1)C2 (racemic) | 1140 | 26.6 | 68100 | 60 | 2560 | 17 | 4 |  |
| CCN(CC)CCC(=O)NC1CC2(N3CCN(C)CC3)CC(c3ccccc3)C1C(c1ccccc1)C2 (racemic) | 53.6 | 15.7 | 35900 | 670 | 2290 |  |  |  |
| CN1CCN(C23CCN(CCCN4CCCC4)C(C(c4ccccc4)C2)C(c2ccccc2)C3)CC1 (racemic) | 726 | 16.8 | 43500 | 60 | 2590 | 0 | 4 |  |
| CN1CCN(C23CC(NC(=O)CN4CCCCC4)C(C(c4ccccc4)C2)C(c2ccccc2)C3)CC1 (racemic) | 63.2 | 235 | 22100 | 350 | 94 |  |  | inactive |
| CN1CCN(C23CC(NC(=O)CCN4CCCC4)C(C(c4ccccc4)C2)C(c2ccccc2)C3)CC1 (racemic) | 76.7 | 13.6 | 42200 | 550 | 3100 |  |  |  |
| CN1CCN(C23CC(NCCC(=O)N4CCCC4)C(C(c4ccccc4)C2)C(c2ccccc2)C3)CC1 (racemic) | 36.4 | 42.9 | 21400 | 590 | 500 |  |  |  |
| CCN(CC)C(=O)CNC1CC2(N3CCN(C)CC3)CC(c3ccccc3)C1C(c1ccccc1)C2 (racemic) | 32.7 | 75.9 | 37900 | 1160 | 500 |  |  |  |
| CN1CCN(C23CC(NC(=O)CN4CCCC4)C(C(c4ccccc4)C2)C(c2ccccc2)C3)CC1 (racemic) | 99.3 | 111 | 27800 | 280 | 250 |  |  |  |
| CN1CCN(C23CC(NC(=O)CCN4CCCCC4)C(C(c4ccccc4)C2)C(c2ccccc2)C3)CC1 (racemic) | 66.7 | 12.1 | 15400 | 230 | 1270 |  |  |  |
| c1ccc(C2CC3(N4CCCCC4)CC(NCCCN4CCCC4)C2C(c2ccccc2)C3)cc1 (racemic) |  | 13.4 |  |  | 2020 |  |  |  |
| CN1CCN(C23CCN(CCCN4CCCCC4)C(C(c4ccccc4)C2)C(c2ccccc2)C3)CC1 (racemic) | 577 | 11.4 | 28900 | 50 | 2540 | 11 | 4 |  |
| c1ccc(C2CC3(N4CCCCC4)CCN(CCCN4CCCCC4)C2C(c2ccccc2)C3)cc1 (racemic) |  | 7.5 |  |  |  |  |  |  |
| CCN(CC)CCCC(C)Nc1ccnc2cc(Cl)ccc12 (centres undefined) [CHLOROQUINE] |  |  |  |  |  | 99.6 | 20 |  |
| CN1CCN(C23CC(NCCCN4CCCC4)C(C(c4ccccc4)C2)C(c2ccccc2)C3)CC1 (racemic) | 33.8 | 14.1 | 22600 | 670 | 1610 |  |  |  |
| C[C@@H]1CC[C@H]2[C@@H](C)C(=O)O[C@@H]3O[C@@]4(C)CC[C@@H]1[C@]32OO4 [ARTEMISININ] | 70.4 |  |  | 6.4 |  |  |  |  |
| CCN(CC)CC(=O)NC1CC2(N3CCN(C)CC3)CC(c3ccccc3)C1C(c1ccccc1)C2 (racemic) | 71.3 | 39.4 | 26400 | 370 | 670 |  |  |  |

Reference: ChEMBL document CHEMBL2412993, “Antiprotozoal activity of bicyclic diamines with a N-methylpiperazinyl group at the bridgehead atom” (Bioorg Med Chem, 2013)
